The target of test [1] is T1, ChTS-DHFR (Cryptosporidium hominis, UniProt A0A0S4TER9). Description: Steady-state spectroscopic enzyme inhibition assay. It is filed as biochemical. The settings on record: for Potency against ChTS-DHFR relative to FMN (in words): among the 50 compounds tested.
In test [2] the target is T2, T. gondii TS-DHFR (Toxoplasma gondii, UniProt Q07422).
T2 sequence (Q07422 1-610): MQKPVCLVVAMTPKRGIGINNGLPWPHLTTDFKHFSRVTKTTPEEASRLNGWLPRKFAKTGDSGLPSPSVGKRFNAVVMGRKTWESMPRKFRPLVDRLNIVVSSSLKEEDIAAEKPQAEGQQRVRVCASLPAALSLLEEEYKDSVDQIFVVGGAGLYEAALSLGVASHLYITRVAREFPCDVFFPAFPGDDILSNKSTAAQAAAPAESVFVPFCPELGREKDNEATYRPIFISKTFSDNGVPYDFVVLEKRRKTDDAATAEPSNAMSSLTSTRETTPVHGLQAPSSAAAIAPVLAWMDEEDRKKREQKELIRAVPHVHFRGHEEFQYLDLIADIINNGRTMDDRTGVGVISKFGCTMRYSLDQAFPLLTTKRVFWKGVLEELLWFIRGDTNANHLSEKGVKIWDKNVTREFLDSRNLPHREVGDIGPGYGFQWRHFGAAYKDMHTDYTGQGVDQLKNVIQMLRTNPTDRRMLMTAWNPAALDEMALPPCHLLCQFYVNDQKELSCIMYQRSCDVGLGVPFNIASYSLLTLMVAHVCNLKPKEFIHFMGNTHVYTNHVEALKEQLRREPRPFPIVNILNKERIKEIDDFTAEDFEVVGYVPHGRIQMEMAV
In words: Enzyme inhibition assay, T. gondii TS-DHFR. It is filed as biochemical. A digest of the protocol: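 IC50 determined for the test compound against T. gondii TS-DHFR. Enzyme and ligand concentrations were the same as in parallel runs on C. hominis TS-DHFR, human DHFR and human TS. Values are averages of at least three independent experiments.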

The subject of test [3] is TS reaction of ChTS-DHFR. In words: Inhibition of the TS reaction alone. It is filed as biochemical, Cryptosporidium hominis. The conditions noted are these: 300 μM FMN.
Test [4] concerns DHFR of ChTS-DHFR. Description: Steady-state competition assay. It is filed as biochemical, Cryptosporidium hominis.
Test [5] deals with DHFR of ChTS-DHFR. In words: DHFR single-enzyme turnover. It is filed as biochemical, Cryptosporidium hominis. The settings on record: enzyme in five-fold excess of H2F.
In test [6] the target is T1, ChTS-DHFR. Description: Pre-steady-state burst amplitude dose response. It is filed as binding. The settings on record: substrate in slight excess over enzyme. The method, boiled down: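 Pre-steady-state kinetics of the DHFR step were observed on the millisecond time scale, with H2F substrate in slight excess over ChTS-DHFR. Burst amplitude was recorded across a dose series of test compound. Amplitude versus concentration was fit to a hyperbolic curve to derive a dissociation constant (Kd).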

Test [7] has as its system ChTS-DHFR R190G mutant. In words: Inhibition of mutant ChTS-DHFR R190G. It is filed as biochemical, Cryptosporidium hominis. The settings on record: preliminary analysis.
For test [8], the system named is Cryptosporidium parasite growth. The settings on record: cited from earlier work.

The molecule `CC(=O)N[C@@H]1[C@@H](O)[C@H](O[C@@H]2O[C@H](CO)[C@@H](O)[C@H](O)[C@H]2NC(C)=O)[C@@H](CO)O[C@H]1O` [Chitodextrin] registered an IC50 in test [1] greater than 500 µM.
The same measure, in the same setting: next, `C[C@H]1O[C@@H](O[C@H]2[C@@H](O)C[C@H](O[C@H]3[C@@H](O)C[C@H](O[C@H]4CC[C@@]5(C)[C@H](CC[C@@H]6[C@@H]5C[C@@H](O)[C@]5(C)[C@@H](C7=CC(=O)OC7)CC[C@]65O)C4)O[C@@H]3C)O[C@@H]2C)C[C@H](O)[C@@H]1O` [Digoxin, reference compound]: greater than 500 µM.
`Cc1cc2nc3c(=O)[nH]c(=O)nc-3n(C[C@H](O)[C@H](O)[C@H](O)COP(=O)(O)O)c2cc1C` [FMN, Flavin mononucleotide]: the “Change in IC50 on varying enzyme concentration” value in test [1] (enzyme concentration varied from 80 to 250 nM) is recorded as “no resulting change”. Also, the “Inhibition of TS-DHFR from Toxoplasma gondii (in words)” value in test [2] was “did not inhibit”. In addition, the “Inhibition of the TS reaction alone” value in test [3] is “little inhibition”. For the same molecule, in test [4] (200 μM FMN), the “Mode of inhibition with respect to H2folate” value is “noncompetitive (mixed)” and the “Mode of inhibition with respect to NADPH” value is recorded as “uncompetitive”. Also, in test [4] (in the presence of 200 μM FMN (no inhibitor: 2.35 ± 0.04)), the “Vmax, H2F varied” value amounted to 1.8 ± 0.1 µmol/min. Moreover, in test [4] (in the presence of 200 μM FMN (no inhibitor: 2.37 ± 0.03)), the “Vmax, NADPH varied” value was determined as 1.77 ± 0.01 µmol/min. In addition, the “Effect on rate of chemistry, DHFR single turnover” value in test [5] (500 μM FMN) was “no decrease”. For the same molecule, the “Effect on amplitude of the single-turnover plot” value in test [5] is reported as “dose-dependent decrease”. The “Effect on DHFR burst amplitude” value in test [6] is “dose-dependent decrease”. Also, the “Inhibitory effect on R190G mutant less than that against WT ChTS-DHFR” value in test [7] is recorded as “approximately 20%”.
`CC(=O)N1CCN(c2ccc(OCC3COC(Cn4ccnc4)(c4ccc(Cl)cc4Cl)O3)cc2)CC1` (stereo not drawn) [Ketoconazole, reference compound] returned an IC50 in test [1] greater than 500 µM.
On the same count and under the same terms, the value for `COc1cccc2c1C(=O)C1=C(C2=O)C(O)C2=C(C1O)[C@@H](C[C@@H]1C[C@H](N)[C@@H](O)[C@H](C)O1)C[C@@](O)(/C(C)=N/NC(=O)c1ccccc1)C2` (stereo partly drawn) [Rubidazone] was greater than 500 µM.
With `COC1=C(N)C(=O)c2nc(-c3nc(C(=O)O)c(C)c(-c4ccc(OC)c(OC)c4O)c3N)ccc2C1=O` [Streptonigrin], the “Potency against ChTS-DHFR relative to FMN (in words)” value in test [1] is listed as “comparable potency”.
In the case of `CC(=O)Oc1ccccc1C(=O)Nc1ncc([N+](=O)[O-])s1` [nitazoxanide], in test [8], the “Concentration range inhibiting parasite growth” value was 1 to 40 µM.
Take `Cc1cc2nc3c(=O)[nH]c(=O)nc-3n(C[C@H](O)[C@H](O)[C@H](O)CO)c2cc1C` [riboflavin]: the “Potency against ChTS-DHFR relative to FMN (in words)” value in test [1] is given as “comparable potency”.

Broadly, the IC50 is the concentration at which inhibition is half-maximal. Lower therefore signals greater potency in that assay.
